Reference: PubChem BioAssay AID439 (The Scripps Research Institute Molecular Screening Center, 2006)
Calls of active or inactive are those of the source.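 Rule for the calls: active = compounds with EC50 at or below 10 micromolar; inactive = EC50 above 10 micromolar.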

Biological target: Sphingosine 1-phosphate receptor 3 (Homo sapiens) (UniProt Q99500)
Assay: S1P3 receptor activation, EC50 – cell-based, NFAT-BLA reporter, dose response (AID 439)
Details: S1P3 NFAT-beta-lactamase reporter cells, FRET ratio
In short: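 Test system: CHO cells stably expressing human S1P3, G-alpha-16, NFAT-beta-lactamase reporter | Compound: 10 concentrations, threefold steps | Incubation: 4 h compound exposure at 37 °C | Detection: BLA FRET emission ratio, 460 and 535 nm | Evaluation: EC50 from four-parameter fit, activity relative to 1 µM S1P | Controls: 1 µM S1P as 100% activation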

Sequence of Sphingosine 1-phosphate receptor 3 (Homo sapiens) (Q99500 whole entry, looked up): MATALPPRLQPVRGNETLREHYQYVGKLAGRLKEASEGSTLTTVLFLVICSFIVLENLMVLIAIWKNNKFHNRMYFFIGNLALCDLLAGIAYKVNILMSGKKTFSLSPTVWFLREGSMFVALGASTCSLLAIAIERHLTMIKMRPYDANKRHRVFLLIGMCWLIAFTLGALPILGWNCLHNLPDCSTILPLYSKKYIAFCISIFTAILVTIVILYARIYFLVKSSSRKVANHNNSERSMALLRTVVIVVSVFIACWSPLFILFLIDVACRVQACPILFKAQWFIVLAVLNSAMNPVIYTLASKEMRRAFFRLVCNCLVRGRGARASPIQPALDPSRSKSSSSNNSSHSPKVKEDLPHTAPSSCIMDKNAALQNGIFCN

CCOC(=O)C1=C(N)OC2=C(C(=O)CCC2)C1c1ccccc1OCC (stereo unspecified)
EC50: inactive
